Data on 1 compound can be found in ChEMBL document CHEMBL4346653, “A2B Adenosine Receptor Antagonists with Picomolar Potency” (J Med Chem, 2019).

The structures appear in SMILES notation. pKi: −log10 of the molar value. Some results are limits rather than exact numbers.

For orientation: pKi means the negative decadic logarithm of the Ki, by convention in mol/L.

The target in experiment [1] is T1, Adenosine receptor A1 (Mus musculus, UniProt Q60612).
T1 sequence (Q60612 whole entry): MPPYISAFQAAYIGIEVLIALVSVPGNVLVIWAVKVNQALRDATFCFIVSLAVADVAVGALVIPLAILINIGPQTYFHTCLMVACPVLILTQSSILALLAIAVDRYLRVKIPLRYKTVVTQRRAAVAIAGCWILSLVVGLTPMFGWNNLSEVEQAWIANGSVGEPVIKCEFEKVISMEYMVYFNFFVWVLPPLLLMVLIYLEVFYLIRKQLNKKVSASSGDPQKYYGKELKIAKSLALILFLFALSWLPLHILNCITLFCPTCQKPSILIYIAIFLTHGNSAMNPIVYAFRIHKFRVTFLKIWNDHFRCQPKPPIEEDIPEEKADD
Briefly: Displacement of [3H]DPCPX from recombinant mouse A1 adenosine receptor expressed in CHO cell membranes measured after 60 mins by liquid scintillation counting method. For orientation: In a radioligand displacement assay an active substance lowers the binding of a labelled ligand.

Experiment [2] deals with T2, Adenosine receptor A3 (Mus musculus, UniProt Q61618).
T2 sequence (Q61618 whole entry): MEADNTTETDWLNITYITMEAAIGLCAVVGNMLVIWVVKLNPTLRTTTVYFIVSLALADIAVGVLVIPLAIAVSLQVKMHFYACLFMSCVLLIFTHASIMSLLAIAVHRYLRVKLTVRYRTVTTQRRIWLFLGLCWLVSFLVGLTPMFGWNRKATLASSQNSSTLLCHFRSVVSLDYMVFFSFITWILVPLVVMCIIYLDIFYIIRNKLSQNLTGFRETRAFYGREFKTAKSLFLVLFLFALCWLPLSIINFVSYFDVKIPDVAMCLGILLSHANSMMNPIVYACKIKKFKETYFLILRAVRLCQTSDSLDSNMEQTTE
Briefly: Displacement of [3H]NECA from recombinant mouse A3 adenosine receptor expressed in CHO cell membranes measured after 180 mins by liquid scintillation counting method.

Experiment [3] concerns the target Adenosine receptor A2a (Mus musculus, UniProt Q60613). Briefly: Displacement of [3H]MSX-2 from recombinant mouse A2A adenosine receptor expressed in CHO cell membranes measured after 60 mins by liquid scintillation counting method.
The target of experiment [4] is T3, Adenosine receptor A3 (Rattus norvegicus, UniProt P28647).
T3 sequence (P28647 whole entry): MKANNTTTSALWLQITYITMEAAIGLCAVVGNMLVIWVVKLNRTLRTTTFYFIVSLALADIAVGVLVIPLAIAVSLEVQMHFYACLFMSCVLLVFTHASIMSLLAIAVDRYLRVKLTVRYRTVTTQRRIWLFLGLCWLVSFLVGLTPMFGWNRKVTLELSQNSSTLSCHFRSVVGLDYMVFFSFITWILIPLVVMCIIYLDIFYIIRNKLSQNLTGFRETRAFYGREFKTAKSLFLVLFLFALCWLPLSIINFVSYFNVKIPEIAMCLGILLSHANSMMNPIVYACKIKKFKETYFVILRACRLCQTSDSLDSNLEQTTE
Briefly: Binding affinity to rat A3 adenosine receptor.

The target of experiment [5] is T4, Adenosine receptor A2b (Mus musculus, UniProt Q60614).
T4 sequence (Q60614 whole entry): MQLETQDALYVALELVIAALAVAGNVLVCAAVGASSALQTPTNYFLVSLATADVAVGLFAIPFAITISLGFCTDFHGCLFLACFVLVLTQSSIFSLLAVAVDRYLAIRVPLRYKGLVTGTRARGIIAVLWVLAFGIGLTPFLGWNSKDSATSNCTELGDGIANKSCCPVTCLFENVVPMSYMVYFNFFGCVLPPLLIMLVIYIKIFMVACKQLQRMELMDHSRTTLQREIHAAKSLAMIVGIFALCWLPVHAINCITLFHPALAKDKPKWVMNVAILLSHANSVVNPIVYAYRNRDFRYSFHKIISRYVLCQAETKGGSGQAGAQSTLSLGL
Briefly: Displacement of [3H]PSB-603 from recombinant mouse A2B adenosine receptor expressed in CHO cell membranes measured after 75 mins by liquid scintillation counting method.

Experiment [6] deals with Adenosine receptor A2a (Homo sapiens, UniProt P29274). The experiment in a line: Displacement of [3H]MSX-2 from recombinant human A2A adenosine receptor expressed in CHO cell membranes measured after 60 mins by liquid scintillation counting method. The gist of the method:
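Human A2A receptor binding against [3H]MSX-2, n = 3. Ki values (± SEM, nM) come from concentration-inhibition curves. Some Ki values are marked as derived from an extrapolated curve.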

In experiment [7] the target is T5, Adenosine receptor A2b (Rattus norvegicus, UniProt P29276).
T5 sequence (P29276 whole entry): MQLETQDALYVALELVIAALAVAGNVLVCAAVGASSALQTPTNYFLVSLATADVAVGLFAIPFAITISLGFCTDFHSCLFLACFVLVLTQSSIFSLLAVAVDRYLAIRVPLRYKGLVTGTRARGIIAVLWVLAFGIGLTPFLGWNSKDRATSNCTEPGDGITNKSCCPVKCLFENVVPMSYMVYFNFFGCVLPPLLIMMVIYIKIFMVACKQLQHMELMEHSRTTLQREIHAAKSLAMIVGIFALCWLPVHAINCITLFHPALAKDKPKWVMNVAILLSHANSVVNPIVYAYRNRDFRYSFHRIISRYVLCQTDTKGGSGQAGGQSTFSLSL
The experiment in a line: Displacement of [3H]PSB-603 from recombinant rat A2B adenosine receptor expressed in CHO cell membranes measured after 75 mins by liquid scintillation counting method.

Adenosine receptor A2a (Homo sapiens, UniProt P29274), sequence (P29274 whole entry): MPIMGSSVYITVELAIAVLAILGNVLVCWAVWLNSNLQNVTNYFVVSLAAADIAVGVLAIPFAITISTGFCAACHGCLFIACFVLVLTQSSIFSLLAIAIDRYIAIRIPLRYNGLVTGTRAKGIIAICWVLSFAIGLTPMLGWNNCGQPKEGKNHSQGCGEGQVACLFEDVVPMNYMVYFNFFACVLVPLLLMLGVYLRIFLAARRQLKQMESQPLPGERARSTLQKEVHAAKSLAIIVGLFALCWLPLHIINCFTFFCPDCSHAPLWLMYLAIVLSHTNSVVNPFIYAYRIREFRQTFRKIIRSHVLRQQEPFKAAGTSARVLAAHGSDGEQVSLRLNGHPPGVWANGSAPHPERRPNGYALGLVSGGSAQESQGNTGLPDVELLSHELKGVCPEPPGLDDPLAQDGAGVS
Adenosine receptor A2a (Mus musculus, UniProt Q60613), sequence (Q60613 whole entry): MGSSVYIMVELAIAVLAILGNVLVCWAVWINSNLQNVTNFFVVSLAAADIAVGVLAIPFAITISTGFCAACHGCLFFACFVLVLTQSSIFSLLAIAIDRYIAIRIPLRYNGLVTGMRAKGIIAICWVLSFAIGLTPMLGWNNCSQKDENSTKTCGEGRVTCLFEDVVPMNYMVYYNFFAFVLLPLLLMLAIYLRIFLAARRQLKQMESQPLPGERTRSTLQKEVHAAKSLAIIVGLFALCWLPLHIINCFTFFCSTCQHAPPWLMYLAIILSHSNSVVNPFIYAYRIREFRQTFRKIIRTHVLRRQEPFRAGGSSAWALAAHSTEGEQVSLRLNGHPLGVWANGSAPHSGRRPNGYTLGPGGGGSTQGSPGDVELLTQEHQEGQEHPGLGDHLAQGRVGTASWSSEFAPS

As for `CCCn1c(=O)[nH]c2nc(-c3ccc(S(=O)(=O)O)cc3)[nH]c2c1=O`, the pKi is 6.23 in experiment [1]; < 5.00 in experiment [2]; < 5.00 in experiment [3]; < 5.00 in experiment [4]; 5.71 in experiment [5]; 5.42 in experiment [6]. Moreover, the pKi in experiment [7] was 5.50.
